The target of data set [1] is T1, Insulin-induced gene 1 protein (Homo sapiens) (UniProt O15503).
T1 sequence (whole entry): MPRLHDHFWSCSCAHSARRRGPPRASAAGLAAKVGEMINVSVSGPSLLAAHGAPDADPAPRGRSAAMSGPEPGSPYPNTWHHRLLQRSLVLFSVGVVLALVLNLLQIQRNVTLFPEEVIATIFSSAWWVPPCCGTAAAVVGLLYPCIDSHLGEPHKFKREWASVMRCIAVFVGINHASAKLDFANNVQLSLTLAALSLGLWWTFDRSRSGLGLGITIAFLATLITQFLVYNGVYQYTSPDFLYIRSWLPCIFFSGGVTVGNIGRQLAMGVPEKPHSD
Briefly: Binding affinity to FLAG/myc-tagged Insig1 transfected in HEK293 cell membrane co-transfected with Flag-tagged human HMGCR-dCat-Eluc membrane domain (1 to 499 residues) at 20 uM preincubated for 30 mins followed by irradiation with UV light for 3 mins by immunoprecipitation analysis. The format is cell membranes.

Data set [2] deals with T2, 3-hydroxy-3-methylglutaryl-coenzyme A reductase (Homo sapiens) (UniProt P04035).
T2 sequence (whole entry): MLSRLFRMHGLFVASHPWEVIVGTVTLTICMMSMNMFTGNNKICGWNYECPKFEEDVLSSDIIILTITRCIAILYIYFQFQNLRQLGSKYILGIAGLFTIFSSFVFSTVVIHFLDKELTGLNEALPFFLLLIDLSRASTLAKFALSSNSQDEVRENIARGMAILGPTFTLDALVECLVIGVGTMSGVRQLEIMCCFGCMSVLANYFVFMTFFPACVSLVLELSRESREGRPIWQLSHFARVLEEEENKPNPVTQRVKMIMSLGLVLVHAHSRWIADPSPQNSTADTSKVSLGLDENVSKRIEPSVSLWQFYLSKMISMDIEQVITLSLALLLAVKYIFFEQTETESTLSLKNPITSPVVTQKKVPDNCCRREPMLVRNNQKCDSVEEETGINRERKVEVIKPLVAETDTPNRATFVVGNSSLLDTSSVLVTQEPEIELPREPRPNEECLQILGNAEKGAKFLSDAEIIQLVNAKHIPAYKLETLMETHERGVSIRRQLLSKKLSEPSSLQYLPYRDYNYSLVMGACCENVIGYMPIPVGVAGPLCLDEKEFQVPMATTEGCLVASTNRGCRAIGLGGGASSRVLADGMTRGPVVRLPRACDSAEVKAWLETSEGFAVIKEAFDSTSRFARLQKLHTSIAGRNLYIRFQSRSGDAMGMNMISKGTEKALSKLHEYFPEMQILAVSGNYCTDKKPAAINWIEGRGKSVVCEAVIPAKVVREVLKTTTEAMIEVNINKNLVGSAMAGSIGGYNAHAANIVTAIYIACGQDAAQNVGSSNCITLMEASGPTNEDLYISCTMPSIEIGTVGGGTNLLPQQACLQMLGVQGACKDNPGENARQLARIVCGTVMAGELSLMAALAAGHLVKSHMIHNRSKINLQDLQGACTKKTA
Briefly: (§1) Induction of degradation of Flag-tagged human HMGCR-dCat-ELuc membrane domain (1 to 499 residues) expressed in HEK293 cells assessed as reduction in HMGCR-dCat-Eluc protein level after 4 hrs by luciferase reporter assay. The format is cell-based. In outline: (§2)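 HEK293 cells stably expressing HMGCR-dCat-ELuc (FLAG-tagged membrane domain, residues 1-499, emerald luciferase) in DMEM/10% FBS. Compound treatment 4 h, then remaining fusion quantified by luciferase luminescence. Normalized to 0.1% DMSO vehicle as % of control. EC50 given as mean ± SD of more than three independent dose-response experiments.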
(In a reporter assay the amount or activity of a reporter protein is the signal.)

The target of data set [3] is T3, 3-hydroxy-3-methylglutaryl-coenzyme A reductase (Homo sapiens, UniProt P04035).
T3 sequence (P04035 whole entry): T2 sequence (whole entry)
Described as §1. It is filed as cell-based. In outline: as §2

The target in data set [4] is T2, 3-hydroxy-3-methylglutaryl-coenzyme A reductase (Homo sapiens). Briefly: Binding affinity to Flag-tagged human HMGCR-dCat-ELuc membrane domain (1 to 499 residues) transfected in HEK293 cell membrane co-transfected with p-CMV-Insig1-myc-FLAG at 20 uM preincubated for 30 mins followed by irradiation with UV light for 3 mins in presence of 50 to 200 uM SRP3042 by immunoprecipitation analysis. The format is cell membranes.

Data set [5] concerns HEK293. Briefly: Cytotoxicity against human HEK293 cells assessed as cell viability at 0.01 to 10 uM incubated for 4 hrs by CytoRed viability assay. The settings on record: hek293, 4 h, dose 0.01-10 µM. The format is cell-based. In outline:
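CytoRed esterase-based viability read in the same wells as the 4 h HMGCR-dCat-ELuc stable HEK293 degradation assay, just before luciferase measurement.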

Data set [6] deals with T2, 3-hydroxy-3-methylglutaryl-coenzyme A reductase (Homo sapiens). Description: Binding affinity to Flag-tagged human HMGCR-dCat-ELuc membrane domain (1 to 499 residues) transfected in HEK293 cell membrane co-transfected with p-CMV-Insig1-myc-FLAG at 20 uM preincubated for 30 mins followed by irradiation with UV light for 3 mins by immunoprecipitation analysis. It is filed as cell membranes.

For data set [7] the target is unchanged. Description: Induction of degradation of Flag-tagged human HMGCR-dCat-ELuc membrane domain (1 to 499 residues) expressed in HEK293 cells assessed as reduction in HMGCR-dCat-Eluc protein level at 10 uM after 4 hrs by luciferase reporter assay. It is filed as cell-based. In outline: as §2
The test system of data set [8] is HEK293. Briefly: Cytotoxicity against human HEK293 cells assessed as reduction in cell viability at 10 uM incubated for 4 hrs by CytoRed viability assay. It is filed as cell-based. The settings on record: hek293, 4 h. Summed up:
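HEK293 cells stably expressing HMGCR-dCat-ELuc (HMGCR residues 1-499 with FLAG tag and emerald luciferase) are grown in DMEM with 10% FBS and penicillin-streptomycin at 5% CO2. Cells are dosed for 4 h. CytoRed, which reads cellular esterase activity, is measured in the same wells just before the luciferase read. The vehicle is 0.1% DMSO.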

The values below come from ChEMBL document CHEMBL4725260, “Bisphosphonate esters interact with HMG-CoA reductase membrane domain to induce its degradation” (Bioorg Med Chem, 2020).

Structures are written as SMILES. Activity calls are given as the source filed them. No cut-off for these calls is given here.

One may read the EC50 as the concentration that produces a half-maximal response.

For `C#CCCC1(CCOP(=O)(OC(C)C)C(Cc2cc(C(C)(C)C)nc(C(C)(C)C)c2)P(=O)(OC(C)C)OC(C)C)N=N1` (stereo not drawn), the result in data set [1] and in data set [4] was inactive. In addition, the Activity result in data set [2] is “Dose-dependent effect”; in the data set on HEK293 [5] it was “Non-Toxic”. Further, in data set [3] (read-out: EC50), the concentration giving a half-maximal response (EC50) is 0.417 µM. Besides, in data set [6], the result was Active.

On to `C#Cc1cc(CC(P(=O)(OC(C)C)OC(C)C)P(=O)(OC(C)C)OC(C)C)cc(N=[N+]=[N-])c1`, for which the concentration for a half-maximal effect (EC50) entry in data set [3] (hek293) is given as “Not Active”. In addition, the Activity entry with HEK293 [5] is recorded as “Non-Toxic”. Also, the outcome in data set [7] was inactive.

As to `CC(C)OP(=O)(OC(C)C)C(Cc1cc(I)cc(C(C)(C)C)c1)P(=O)(OC(C)C)OC(C)C`, the EC50 in data set [3] (read-out: EC50) turned out to be 1.46 µM. In addition, in the data set with HEK293 [5], the Activity result is “Non-Toxic”.

Consider `C#CCCOP(=O)(OC(C)C)C(Cc1cc(C(C)(C)C)nc(C(C)(C)C)c1)P(=O)(OC(C)C)OC(C)C` (stereo not drawn), for which the 50% effective concentration (EC50) in data set [3] (read-out: EC50) was found to be 0.795 µM. In the data set on HEK293 [5], the Activity entry was “Non-Toxic”.

Consider `CCOP(=O)(OCC)C(=Cc1ccc(O)c(C(C)(C)C)c1)P(=O)(OCC)OCC`, for which the EC50 entry in data set [3] (hek293) is given as “Not Active”. Further, in the data set on HEK293 [5], the Activity entry is listed as “Non-Toxic”. The outcome in data set [7] was inactive.

For `CCOP(=O)(OCC)C(=Cc1cc(C(C)(C)C)c(O)c(C(C)(C)C)c1)P(=O)(OCC)OCC`, the EC50 in data set [3] (read-out: EC50) was determined as 1.1 µM. The Activity result with HEK293 [8] was “Toxic”.

As to `CC(C)OP(=O)(OC(C)C)C(Cc1cc(N=[N+]=[N-])cc(C(C)(C)C)c1)P(=O)(OC(C)C)OC(C)C`, the half-maximal effective concentration (EC50) in data set [3] (read-out: EC50) was determined as 1.66 µM. Besides, in the data set on HEK293 [5], the Activity result was “Non-Toxic”.

As for `CCOP(=O)(OCC)C(=Cc1ccc(O)cc1)P(=O)(OCC)OCC`, in data set [3] (hek293), the concentration for a half-maximal effect (EC50) entry was “Not Active”. Further, the Activity result in the data set with HEK293 [5] is “Non-Toxic”. For the same compound, in data set [7], the outcome was inactive.

On to `CC(C)OP(=O)(OC(C)C)C(Cc1cc(C(C)(C)C)c(O)c(C(C)(C)C)c1)P(=O)(OC(C)C)OC(C)C` [APOMINE], for which the EC50 in data set [3] (read-out: EC50) was 0.876 µM. In addition, the Activity entry in the data set on HEK293 [5] is “Non-Toxic”.

As to `CC(C)OP(=O)(O)C(Cc1cc(C(C)(C)C)nc(C(C)(C)C)c1)P(=O)(OC(C)C)OC(C)C` (stereo not drawn), the EC50 entry in data set [3] (hek293) was “Not Active”. In addition, the Activity result in the data set on HEK293 [5] is “Non-Toxic”. For the same compound, the result in data set [7] was inactive.

Consider `CC(C)OP(=O)(OC(C)C)C(Cc1cc(C(C)(C)C)nc(C(C)(C)C)c1)P(=O)(OC(C)C)OC(C)C`, for which the Activity result is “Dose-dependent effect” in data set [2] and “Non-Toxic” in the data set with HEK293 [5]. For the same compound, the EC50 in data set [3] (read-out: EC50) was determined as 0.153 µM.

Take `CC(C)OP(=O)(OC(C)C)C(Cc1cc(C(C)(C)C)cc(C(C)(C)C)c1)P(=O)(OC(C)C)OC(C)C`: in data set [3] (read-out: EC50), the EC50 was found to be 0.317 µM. For the same compound, in the data set with HEK293 [5], the Activity entry is recorded as “Non-Toxic”.

In the case of `C#Cc1cc(CC(P(=O)(OC(C)C)OC(C)C)P(=O)(OC(C)C)OC(C)C)cc(C(C)(C)C)c1`, in data set [3] (read-out: EC50), the half-maximal effective concentration (EC50) amounted to 3.54 µM. Moreover, the Activity entry with HEK293 [5] is listed as “Non-Toxic”.

For `CCOP(=O)(OCC)C(=Cc1cc(C(C)(C)C)cc(C(C)(C)C)c1)P(=O)(OCC)OCC`, the EC50 in data set [3] (read-out: EC50) came out at 1.16 µM. In the data set on HEK293 [5], the Activity entry is “Non-Toxic”.

In the case of `CCOP(=O)(OCC)C(Cc1cc(C(C)(C)C)c(O)c(C(C)(C)C)c1)P(=O)(OCC)OCC`, in data set [3] (read-out: EC50), the EC50 was 2.77 µM. Moreover, the Activity entry in the data set with HEK293 [5] is “Non-Toxic”.

For `CC(C)OP(=O)(OC(C)C)C(=Cc1cc(C(C)(C)C)c(O)c(C(C)(C)C)c1)P(=O)(OC(C)C)OC(C)C`, the EC50 in data set [3] (read-out: EC50) was 1.34 µM. The Activity result in the data set on HEK293 [8] is given as “Toxic”.

Take `C#CCOP(=O)(OC(C)C)C(Cc1cc(C(C)(C)C)nc(C(C)(C)C)c1)P(=O)(OC(C)C)OC(C)C` (stereo not drawn): in data set [3] (read-out: EC50), the EC50 came to 0.633 µM. In the data set with HEK293 [5], the Activity result is listed as “Non-Toxic”.
